Tests used:
[1] = target: T1, hA3AR (Homo sapiens, UniProt P0DMS8); assay: Radioligand membrane binding assay with [125I]I-AB-MECA
T1 sequence (P0DMS8 1-318): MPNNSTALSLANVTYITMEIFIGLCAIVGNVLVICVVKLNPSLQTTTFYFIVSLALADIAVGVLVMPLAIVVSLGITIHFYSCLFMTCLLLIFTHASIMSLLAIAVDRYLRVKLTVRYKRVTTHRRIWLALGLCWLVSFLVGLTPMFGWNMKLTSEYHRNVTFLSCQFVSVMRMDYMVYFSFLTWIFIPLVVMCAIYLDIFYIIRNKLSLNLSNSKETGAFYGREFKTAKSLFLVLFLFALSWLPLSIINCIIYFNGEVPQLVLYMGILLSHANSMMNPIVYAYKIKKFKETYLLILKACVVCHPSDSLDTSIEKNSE
In short: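 Membranes came from CHO (hA1, hA3) or HEK293 (hA2A) cells, homogenized in 50 mM Tris-HCl pH 7.5 with 10 mM MgCl2, pelleted at 20,000 × g and stored at −80 °C with 3 units/ml adenosine deaminase. Protein was measured by Bradford. […] Ki values were obtained at each subtype.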

[2] = target: T1, hA3AR; assay: Fluorescent ligand binding
In short: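 hA3AR-CHO cells were incubated in medium at 37 °C, 5% CO2. Preliminary screen: 1 h with conjugates at 1.5–20 μM or tracer at 10 nM. Saturation: tracer 2.5–250 nM for 1 h. Kinetics: 10 nM tracer, read from 5 min to 3 h, with dissociation started at 90 min by 10 μM non-fluorescent A3AR antagonist. Cells were EDTA-detached and read by flow cytometry; MFI was corrected for autofluorescence and converted to MESF using bead calibration.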

[3] = target: A2AAR (Homo sapiens, UniProt P29274); assay: FCM binding of MRS5449 to HEK cells expressing the A2AAR
In short: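 Stably transfected lines grew in DMEM/F12 (1:1) with 10% FBS, 2 mM L-glutamine and penicillin/streptomycin: A1AR CHO cells under 500 μg/ml hygromycin B, A2AAR HEK293 cells under 800 μg/ml G418. Cells were seeded about 400,000/well and grown 24 h at 37 °C, 5% CO2. At about 80% confluency the medium was refreshed and the fluorescent tracer added. Cells were then washed, detached with 0.2% EDTA and read by flow cytometry (488 nm excitation), with autofluorescence subtracted.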

Chain of A2AAR (P29274 whole entry): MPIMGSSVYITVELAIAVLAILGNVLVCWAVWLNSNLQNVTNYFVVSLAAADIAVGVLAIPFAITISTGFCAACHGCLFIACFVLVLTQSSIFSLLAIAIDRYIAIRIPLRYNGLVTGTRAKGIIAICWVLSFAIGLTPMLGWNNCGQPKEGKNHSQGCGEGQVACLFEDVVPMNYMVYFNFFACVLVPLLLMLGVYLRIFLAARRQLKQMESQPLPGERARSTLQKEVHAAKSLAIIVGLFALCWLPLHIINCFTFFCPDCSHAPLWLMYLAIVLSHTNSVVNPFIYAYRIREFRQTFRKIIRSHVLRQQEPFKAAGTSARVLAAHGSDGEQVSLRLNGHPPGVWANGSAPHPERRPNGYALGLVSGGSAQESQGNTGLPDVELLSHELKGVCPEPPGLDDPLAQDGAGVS

- Ki ([1]; read-out: A3 Ki, CHO cells stably expressing hA3AR, agonist radioligand [125I]I-AB-MECA): 6.4 ± 2.5 nM
- selectivity for the A3AR ([1]; versus hA1 and hA2AARs, from radioligand Ki values): over 10 fold
- Nonspecific binding, % of total binding ([2]; 10 nM MRS5449, in presence of 10 μM MRS1220 or 10 μM Cl-IB-MECA or in control CHO cells): less than 1%
- fluorescence emission (MFI) of cell-bound ligand ([2]; preliminary FCM, 1 h, 37 °C, 1.5-20 μM for 1-6, 10 nM MRS5449): sufficiently high MFI
- binding compared with the binding to the A3AR (expressed as 100%) [3]: 0.5%
Structure (SMILES): N=c1ccc2c(-c3ccc(C(=O)NCCCCCCn4cc(CCCC(=O)Nc5nc6ccc(Cl)cc6c6nc(-c7ccco7)nn56)nn4)cc3C(=O)O)c3ccc(N)c(S(=O)(=O)O)c3oc-2c1S(=O)(=O)O [Compound 9, 2-(6-Amino-3-iminio-4,5-disulfonato-3H-xanthen-9-yl)-5-((6-(4-(4-((9-chloro-2-(furan-2-yl)-[1,2,4]triazolo[1,5-c]quinazolin-5-yl)amino)-4-oxobutyl)-1H-1,2,3-triazol-1-yl)hexyl)carbamoyl)benzoate]
